# Measured values: publication PMC4841444 (Lipids, 2015)
# How the values were obtained:
# recombinant HIV-1-RT = recombinant HIV-1-RT (Human immunodeficiency virus type 1 group M subtype B, UniProt P03366); assay: Reverse Transcriptase Colorimetric Assay; assay type: biochemical
# [1] = Cytotoxicity against PBMC; assay type: cell-based; settings: human, peripheral blood mononuclear cells (PBMC)
# Method in brief: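 PBMCs from healthy volunteers, grown in IL-2-supplemented medium, seeded at 20,000 cells/well and exposed to fatty acids at 5–500 µM final. Incubation 3 days at 37 °C in humidified 5% CO2. Viability read by MTT.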
# HIV-1 RT = settings: read-out: IC50 against HIV-1 RT; non-competitive inhibitor; cited from earlier work
Compound,IC50 (recombinant HIV-1-RT) [µM],IC50 at 3 days [1] [µM],IC50 (HIV-1 RT) [µM],"inhibition of the HIV-1 RT enzyme (in words) (recombinant HIV-1-RT; recombinant HIV-1 RT, colorimetric assay)"
"CCCCCCCCCCCCCCCCCCCC#CCCCC(=O)O [1a, 5-Pentacosynoic acid]",24 ± 1,> 500,–,–
"CCCCCCCCCCCCCCCC#CCCCCCCCC(=O)O [1b, 9-Pentacosynoic acid]",–,> 500,–,–
CCCCCCCCCCCCCCCCCCCCCCC#CC(=O)O [2-Pentacosynoic acid],566 ± 1,–,–,–
"CCCCCCCCCCCCCCCCCCC/C=C\CCCC(=O)O [2a, (5Z)-5-Pentacosenoic acid]",38 ± 1,> 500,–,–
"CCCCCCCCCCCCCCC/C=C\CCCCCCCC(=O)O [2b, (9Z)-9-Pentacosenoic acid]",54 ± 1,> 500,–,–
CCCCCCCCCCC#CCCCCC(=O)O [6-Heptadecynoic acid],> 1000,–,–,–
CCCCCCCCCCCCCC#CCCCCC(=O)O [6-Icosynoic acid],> 1000,–,–,–
"CCCCCCCC/C=C\CCCCCCCCCCCCCC(=O)O [Nervonic acid, cis-15-tetracosenoic acid]",12 ± 1,> 500,4.8,–
CCCCCCCCCCCCCCCC(=O)O [Palmitic acid],> 1000,–,–,–
CCCCCCCCCCCCCCCCCCCCCCCCC(=O)O [Pentacosanoic acid],–,–,–,does not inhibit HIV-1 RT at all
